Measurements published in ChEMBL document CHEMBL3232898, “Heterocyclic aminoparthenolide derivatives modulate G(2)-M cell cycle progression during Xenopus oocyte maturation” (Bioorg Med Chem Lett, 2014).
The source made the active and inactive calls. The rule behind the calls is not given here.

Columns and labels:
Oocyte [1] = assay: Modulation of G2-M cell cycle progression in Xenopus oocytes assessed as effect on phenotype upon progression to GVBD during oocyte maturation in presence of progesterone; type: functional, cell-based
Method in brief: (§1)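 Isolated Xenopus oocytes (20 per well) were incubated overnight with compound added from DMSO stock (100 µM starting concentration, 1% DMSO final). Next morning GVBD was scored by the appearance of a white spot on the animal pole. Oocytes without spots then received 2 µg/ml progesterone. Time to GVBD was expressed relative to the GVBD50 of DMSO controls, where 1.0 means no change, 2.0 means no maturation and 0.0 means spontaneous GVBD.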

Oocyte [2] = assay: Modulation of G2-M cell cycle progression in Xenopus oocytes assessed as delay time to germinal vesicle breakdown at 100 uM measured after overnight incubation in presence of progesterone; type: functional, cell-based; method in brief: as §1
Oocyte [3] = assay: Modulation of G2-M cell cycle progression in Xenopus oocytes assessed as acceleration of progesterone-stimulated oocyte progression to germinal vesicle breakdown at 5 to 50 uM measured after overnight incubation relative to DMSO-treated control; type: functional; method in brief: as §1
Oocyte [4] = assay: Modulation of G2-M cell cycle progression in Xenopus oocytes assessed as inhibition of progesterone-stimulated maturation by measuring germinal vesicle breakdown at 100 uM measured after overnight incubation; type: functional, cell-based; method in brief: as §1
Oocyte [5] = assay: Modulation of G2-M cell cycle progression in Xenopus oocytes assessed as acceleration of progesterone-stimulated maturation by measuring germinal vesicle breakdown after overnight incubation; type: functional, cell-based; details: Xenopus laevis; method in brief: as §1
Xenopus [6] = assay: Activation of CDK1/Cyclin B (MPF) in Xenopus oocytes assessed as retention of inhibitory phosphorylation of CDK1 at 100 uM measured prior to GVBD completion; type: cell-based
Method in brief: (§2)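 Oocytes treated with compound or DMSO were lysed in NP40 buffer with sodium vanadate and protease inhibitors, clarified, run on 10% gels and blotted to nitrocellulose. Blots were blocked in 1% BSA/TBST and probed at 1:1000 with phospho-Cdc2 Tyr15 (inhibitory) and phospho-MAP kinase Thr202/Tyr204 (activating) antibodies, then HRP secondary with ECL detection.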

Xenopus [7] = assay: Activation of progesterone-independent MAPK in Xenopus oocytes assessed as de-phosphorylation of MPF at 100 uM measured after GVBD completion; type: cell-based; method in brief: as §2
Oocyte [8] = assay: Modulation of G2-M cell cycle progression in Xenopus oocytes assessed as induction of oocyte progression to germinal vesicle breakdown by measuring appearance of white spot on animal pole after overnight incubation in absence of progesterone; type: functional, cell-based; method in brief: as §1
Oocyte [9] = assay: Modulation of G2-M cell cycle progression in Xenopus oocytes assessed as induction of spontaneous maturation by measuring germinal vesicle breakdown at 100 uM after overnight incubation in absence of progesterone; type: functional, cell-based; method in brief: as §1
Xenopus [10] = assay: Activation of progesterone-independent MAPK in Xenopus oocytes assessed as enzyme phosphorylation at 100 uM measured after GVBD completion; type: cell-based; method in brief: as §2
Xenopus [11] = assay: Activation of progesterone-independent MAPK in Xenopus oocytes assessed as enzyme phosphorylation at 100 uM measured prior to GVBD completion; type: cell-based; method in brief: as §2

| Compound | Activity (Oocyte [1]) | also measured |
| --- | --- | --- |
| C/C1=C\CC[C@@]2(C)O[C@@H]2[C@H]2OC(=O)[C@@H](CNCC3CCNCC3)[C@@H]2CC1 | inactive | – |
| C/C1=C\CC[C@@]2(C)O[C@@H]2[C@H]2OC(=O)[C@@H](CNCCN3CCOCC3)[C@@H]2CC1 | – | Activity (Oocyte [2]): Active |
| C/C1=C\CC[C@@]2(C)O[C@@H]2[C@H]2OC(=O)[C@@H](Cn3ccnc3C)[C@@H]2CC1 | inactive | – |
| C/C1=C\CC[C@@]2(C)O[C@@H]2[C@H]2OC(=O)[C@@H](Cn3cnc(C(F)(F)F)c3)[C@@H]2CC1 | inactive | – |
| C/C1=C\CC[C@@]2(C)O[C@@H]2[C@H]2OC(=O)[C@@H](CNCCCn3ccnc3)[C@@H]2CC1 | – | fold change (FC) (Oocyte [3]): 2; inhibition (Oocyte [4]): Active; EC50 (Oocyte [5]): < 5 µM |
| C/C1=C\CC[C@@]2(C)O[C@@H]2[C@H]2OC(=O)[C@@H](CN(C)C)[C@@H]2CC1 | inactive | – |
| C/C1=C\CC[C@@]2(C)O[C@@H]2[C@H]2OC(=O)[C@@H](Cn3cnc([N+](=O)[O-])c3)[C@@H]2CC1 | inactive | – |
| C=C1C(=O)O[C@@H]2C3O[C@]3(C)CC/C=C(\C)CC[C@@H]12 (stereo not given in full) | inactive | – |
| C/C1=C\CC[C@@]2(C)O[C@@H]2[C@H]2OC(=O)[C@@H](CNCc3nc4ccccc4[nH]3)[C@@H]2CC1 | inactive | – |
| CSc1nc(NC[C@@H]2C(=O)O[C@H]3[C@H]2CC/C(C)=C/CC[C@@]2(C)O[C@H]32)n[nH]1 | inactive | – |
| C/C1=C\CC[C@@]2(C)O[C@@H]2[C@H]2OC(=O)[C@@H](Cn3cnc(CO)c3)[C@@H]2CC1 | inactive | – |
| C/C1=C\CC[C@@]2(C)O[C@@H]2[C@H]2OC(=O)[C@@H](Cn3ccnc3)[C@@H]2CC1 | inactive | – |
| C/C1=C\CC[C@@]2(C)O[C@@H]2[C@H]2OC(=O)[C@@H](CNc3nc4ccccc4[nH]3)[C@@H]2CC1 | – | Activity (Xenopus [6]): inactive; Activity (Xenopus [7]): Active; Activity (Oocyte [8]): Dose-dependent effect; Activity (Oocyte [9]): Active; Activity (Xenopus [10]): Active; Activity (Xenopus [11]): Active |
